Bioassay records deposited in PubChem BioAssay by Broad Institute.
Statin myotox sup: protects C2C12 myotubes from simvastatin toxicity | ATP luminescence, 48 h; scaled: DMSO 0, geranylgeraniol control 100 | rescue of ATP level, % at 7.49 µM | actives 0.78% (n = 330,000);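 active = mean ATP rescue above about 67%, or every replicate alone reaching that limit, limit read from the data, passing the limit was not always enough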;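 note: myotubes were challenged with 10 µM simvastatin during compound exposure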
dFosB act-1: enhances mouse delta FosB homodimer DNA binding | P13346 | purified delta FosB, TAMRA-CDK5 oligo fluorescence polarization; percent of positive-control signal above neutral wells | activation, % at 25 µM | actives 0.99% (n = 340,000) | AID 493131;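 active = mean activation above about 17%, with every replicate also reaching it, limit read from the data, passing the limit was not always enough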
Target sequence (P13346 whole entry, looked up): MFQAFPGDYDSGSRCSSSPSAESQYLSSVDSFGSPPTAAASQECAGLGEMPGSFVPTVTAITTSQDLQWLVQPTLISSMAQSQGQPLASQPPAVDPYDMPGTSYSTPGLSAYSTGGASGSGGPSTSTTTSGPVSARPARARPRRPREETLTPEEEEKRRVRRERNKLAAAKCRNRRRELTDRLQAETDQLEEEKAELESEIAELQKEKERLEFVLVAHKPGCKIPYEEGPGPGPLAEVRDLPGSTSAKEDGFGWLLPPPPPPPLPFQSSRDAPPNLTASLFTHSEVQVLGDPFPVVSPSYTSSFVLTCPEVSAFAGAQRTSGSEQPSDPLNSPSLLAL
CAL PDZ FP-1: human CAL PDZ-peptide interaction inhibition. AID 504414. purified CAL PDZ, TMR-peptide fluorescence polarization, 1 h. Q9HD26. inhibition, % at 20 µM. actives 0.02% (n = 330,000);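 active = highest replicate inhibition of at least 40%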;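 note: plate controls were DMSO neutral control wells for no effect and unlabeled competitor peptide control wells for full effect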
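material = purified tagged CAL PDZ domain construct (CerCALP) | buffer or medium = sodium phosphate/NaCl buffer pH 7.4 with TCEP, IgG, Thesit | reagent = TMR-labelled reporter peptide T*-PRC34 bound in PDZ groove | incubation = 1 h room-temperature incubation prior to read | measured by = fluorescence polarization (mP) | evaluation = percent inhibition from loss of millipolarization | control set = unlabelled peptide and DMSO controls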
CDK5 inh: inhibitors of human CDK5/p35 kinase; Q00535+Q15078; Recombinant CDK5/p35, ADP-Glo luminescence, 60 min; inhibition, % at 10 µM; actives 0.01% (n = 330,000);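 active = highest replicate inhibition of at least 50% and at least 75% of replicates reaching 50%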;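 note: plate controls were DMSO neutral control for no effect and GW8510 at 10 µM for full effect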
S100A4 MyoIIA: S100A4-myosin IIA interaction inhibition. P26447. S100A4/TAMRA-MyoIIA peptide fluorescence polarization. inhibition, % at 10.7 µM. actives 0.14% (n = 360,000). AID 652163;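 active = mean inhibition of at least 70% across replicates, with every replicate also reaching that level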
Target sequence (P26447 whole entry, looked up): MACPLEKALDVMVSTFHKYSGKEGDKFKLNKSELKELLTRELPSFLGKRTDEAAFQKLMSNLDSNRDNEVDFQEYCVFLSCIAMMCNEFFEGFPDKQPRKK
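Test system: S100A4 monomer protein; Medium: HEPES pH 7.2 with CaCl2, KCl, NaCl, DTT, Triton; Probe or stimulus: TAMRA-labelled myosin IIA heavy-chain peptide probe, 5 nM; Doses: one dose per compound; Times: polarization read 5 min after assay mix addition, stable 5–60 min; Benchmarks: neutral control DMSO, positive control TFP.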
CAL PDZ FP-2: CAL PDZ (human) peptide binding inhibition; Q9HD26; purified CAL PDZ, TMR-peptide fluorescence polarization, 1 h; inhibition, % at 24.9 µM; actives 0.92% (n = 300,000);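 active = mean inhibition of at least 30% with at least half of replicates also reaching 30%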;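 note: 0% = DMSO neutral control and 100% = excess unlabeled competitor peptide PRC23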
dFosB act-2: enhances mouse delta FosB homodimer binding to DNA | shares compounds with dFosB act-1 | purified delta FosB, TAMRA-CDK5 oligo fluorescence polarization; normalised: neutral wells 0, positive control 100 | activation, % at 24.9 µM | 2,400 tested, under 10 active | AID 588690;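 active = highest replicate activation at or above 34% and every replicate reaching that threshold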;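 note: higher polarization means more probe DNA bound by delta FosB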
An asterisk follows results filed as active; ? = inconclusive; . = no result shown. The list is not random: actives were taken first. Their share in the collection is about 2%.

SMILES	Statin myotox sup	dFosB act-1	CAL PDZ FP-1	CDK5 inh	S100A4 MyoIIA	CAL PDZ FP-2	dFosB act-2
O=C(N/N=C/c1ccncc1)c1ccc(NC(=O)c2cccc(Cl)c2)cc1	.	39*	-2	1	-2	0	3
COc1cccc(S(=O)(=O)N2CC[C@@H]3[C@@H](CO)Nc4ccc(-c5ccccc5OC)cc4[C@@H]32)c1	-3	.	.	.	4	.	.
Nc1nnc(SCC(=O)OCc2ccccc2)s1	-3	1	-1	-6	-19	.	.
O=C(COC(=O)c1cc(=O)[nH]c2ccccc12)Nc1nc(-c2ccccc2)cs1	11	55*	-1	-2	-12	1	4
O=C(N/N=C/c1cccnc1)c1cccc(NC(=O)c2cccc(Br)c2)c1	18	45*	-2	0	5	-13	-1
Cc1sc2nc(CN3CCCC3)nc(N3CCN(S(=O)(=O)c4cccs4)CC3)c2c1C	52	42*	-2	-1	.	-2	?
CC#CC(=O)N1CCC(CCc2ccccc2)(C(=O)OCC)CC1	-9	4	0	-10	-16	1	.
CC1CN(C(=O)CSc2cn(CC(=O)N3CCOCC3)c3ccccc23)CC(C)O1 (stereo not given)	10	-3	0	1	-2	3	.
CCCCCn1c(CN2CCN(c3cccc(Cl)c3)CC2)nc2c1c(=O)[nH]c(=O)n2C	3	-17	-4	1	.	.	.
COc1ccc(-c2noc(-c3ccccc3C(=O)Nc3cccnc3)n2)cc1OC	2	-29	-4	1	.	-5	.
COc1ccc(C(=O)Nc2ccccc2C(=O)N2CCOCC2)cc1	9	5	-1	0	18	-2	.
CC/C(=N\O)c1ccc(OC)c(OC)c1	.	0	-1	-4	.	-6	.
Cc1ccc(C)c(N(CC(=O)N2CCc3ccccc3C2)S(C)(=O)=O)c1	0	-8	0	-2	1	.	.
CC(C)NC(=O)C1(C)CN(S(C)(=O)=O)CC(=O)N1Cc1cccc(F)c1 (stereo not given)	.	.	.	.	-3	.	.
C[C@@H]1CN([C@H](C)CO)C(=O)Cc2cc(NS(=O)(=O)c3cn(C)cn3)ccc2O[C@H]1CN(C)S(=O)(=O)c1ccc(Cl)cc1	8	-10	-1	0	1	0	.
c1cncc(-c2nc(N3CCOCC3)c3c4c(sc3n2)CCC4)c1	-7	-13	0	2	1	-1	.
O=C(NNC(=O)c1cc2cc3ccccc3nc2s1)c1ccc(F)cc1	-4	-2	0	-1	.	3	.
Cc1ccc(NC(=O)c2sc3ncn(CC(=O)N4CCN(c5ccccn5)CC4)c(=O)c3c2C)cc1Cl	-13	35*	0	0	-3	-2	1
COc1ccc(/C=N/Nc2nc(Nc3ccccc3)nc(N3CCCC3)n2)cc1[N+](=O)[O-]	-33	62*	0	-2	-1	20	?
CC(C)Cc1nnc(NC(=O)CCNC(=O)c2ccco2)s1	-6	2	-2	-2	-9	-4	.
COc1cc(/C=C/C(=O)OCC(=O)NCC(=O)Nc2cccc(C)c2C)ccc1OC(F)F	-5	20*	-1	-1	0	-2	3
Cc1cc(C)c2c(N)c3ccccc3nc2n1	51	31*	-2	-1	.	0	4
COc1ccccc1N(C(=O)CNC(=O)c1ccco1)C(C(=O)NC1CCCCC1)c1ccncc1 (stereo not given)	-3	-6	-3	-4	5	1	.
CCCNC(=O)C[C@H]1CC[C@@H]2[C@H](COC[C@H](O)CN2C(=O)c2ccccn2)O1	2	.	.	.	4	.	.
C[C@H](CO)N1C[C@H](C)[C@@H](CN(C)Cc2ccc(C(F)(F)F)cc2)OCCCC[C@H](C)Oc2ccc(NS(=O)(=O)c3cccs3)cc2C1=O	-62	.	.	.	37	.	.
SMILES	Statin myotox sup	dFosB act-1	CAL PDZ FP-1	CDK5 inh	S100A4 MyoIIA	CAL PDZ FP-2	dFosB act-2
O=C(CC1SCCNC1=O)Nc1cccc(Cl)c1 (stereo not given)	.	-10	-1	.	.	-2	.
O=C(N/N=C/c1ccncc1)c1cccc(S(=O)(=O)N2CCCC2)c1	1	-12	-2	2	-3	0	.
Cc1cccc(CNc2ccc(C(CC(N)=O)NC(=O)c3ccccc3)cc2[N+](=O)[O-])c1 (stereo not given)	6	-2	1	-4	2	4	.
N#Cc1c(/N=C/c2cccs2)sc2c1CCC2	3	1	.	0	.	0	.
O=C(COC(=O)c1cc(=O)[nH]c2ccccc12)Nc1ccc(Cl)cn1	-8	19*	-3	0	12	1	1
Cc1ccc2c(C)c(C(=O)Nc3ccc(S(N)(=O)=O)cc3)oc2c1C	3	48*	0	-2	-2	-3	5
O=C(CSc1nnc(NC(=O)c2ccco2)s1)NC1CCCCC1	-5	22*	-3	1	.	0	7
COc1cccc(NC(=O)[C@H](Cc2ccccc2)NC(=O)[C@@H]2Cc3ccccc3CN2)c1	-6	-8	-3	0	-1	.	.
C[C@H](CO)N1C[C@H](C)[C@H](CN(C)C(=O)Nc2ccc(F)cc2)OCCCC[C@H](C)Oc2ccc(NC(=O)C3CCCCC3)cc2C1=O	.	.	.	.	3	.	.
NS(=O)(=O)c1ccc(NC(=O)Cc2cccs2)cc1	0	-1	1	-2	-5	.	.
COc1cc(C(=O)OCC(=O)NCc2ccccc2)cc(NC(=O)c2ccco2)c1OC	.	26*	-1	1	.	0	2
CCOC(=O)c1sc(NC(=O)CSc2nc3c(cc2C#N)CCCCCC3)c(C#N)c1C	.	19*	-1	1	.	-4	4
CCOC(=O)c1cnc(SCc2nc(N)nc(Nc3ccccc3)n2)nc1N	4	35*	-2	0	.	1	-1
CC(=O)Nc1ccc(NC(=O)CCCCCN2C(=O)c3ccccc3C2=O)cc1	-8	25*	0	0	.	10	-1
CCN(C(=O)COC(=O)CCc1ccc(OC)cc1)c1c(N)n(Cc2ccccc2)c(=O)[nH]c1=O	-3	42*	-1	0	-2	44*	1
NS(=O)(=O)c1ccc(NC(=O)COC(=O)/C(=C/c2cccs2)c2cccs2)cc1	.	27*	-3	-3	-1	-2	1
CCOc1cc(/C=N/Nc2nc3ccccc3[nH]2)cc(Br)c1OCC(=O)N(C)C	-15	22*	5	2	0	2	2
O=C(NCc1ccco1)c1ccc2c(=O)n(-c3ccccc3)c(=O)n(Cc3cccc(F)c3)c2c1	-6	47*	0	0	-2	.	-1
COc1ccc(NC(=O)Nc2ccc3c(c2)C(=O)N([C@H](C)CO)C[C@H](C)[C@@H](CN(C)C(=O)Nc2ccccc2)O3)cc1	34	6	0	1	7	8	.
O=C(CCC(=O)Nc1ccccc1)NNC(=O)C(c1ccccc1)c1ccccc1	.	42*	0	-1	.	-2	1
